Our source for the IC50 and NOEC values is ChEMBL document CHEMBL1134288, “Design and optimization of 20-O-linked camptothecin glycoconjugates as anticancer agents” (J Med Chem, 2001).

As a reminder, the IC50 is the concentration needed to halve the response being measured. Higher therefore signals weaker potency.

Assay [1] relates to B16-F10. The assay is described as follows: In vitro cytotoxic activity against murine melanoma cell line B16F10 using MTT growth inhibition assay. It is filed as functional, cell-based. The note with it: Mus musculus. Put shortly:
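This murine melanoma line was grown in RPMI 1640 with 10% FCS, trypsinized at confluence and seeded at 20,000 cells/mL, then left 1 day. Compounds in DMSO or water were added. After 6 days, MTT (5 mg/mL stock) was added for 5 h at 37 °C, formazan was dissolved in 2-propanol/water, and absorbance was read at 595 nm to give IC50.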
For orientation: Formazan colour is commonly taken as a measure of viable cells.

Assay [2] has as its system HT-29. In words: In vitro cytotoxic activity against human colon cancer cell line HT-29 using MTT growth inhibition assay. The assay is classed as functional, cell-based. Put shortly:
(§1)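 Cells were grown in RPMI 1640 with 10% FCS, trypsinized at confluence and plated at 50,000 cells/mL, then left 1 day. Compounds in DMSO or water were added, and growth was read 6 days later by MTT (5 mg/mL stock, 5 h at 37 °C). Formazan was dissolved in 2-propanol/water and absorbance read at 595 nm; IC50 was derived from this read-out.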

Assay [3] relates to SW480. In words: In vitro cytotoxic activity against human colon cancer cell line SW480 using MTT growth inhibition assay. It is filed as functional, cell-based. Put shortly:
as §1

For assay [4], the species on record is Rattus norvegicus. In words: In vitro No effect conc (NOEC) with respect to elevated levels of aspartate aminotransferase (AST) using primary hepatocytes of rat. It is filed as functional, Hepatocyte. Put shortly:
(§2)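 Primary hepatocytes were isolated by two-step liver perfusion: first an EGTA (0.5 mM)/HEPES buffer, then a HEPES (pH 7.4) buffer with CaCl2 and collagenase type IV. Cells were cultured in collagen sandwich gels in supplemented medium with 10% FCS, then given 48 h adaptation. DMSO stocks (3 mM) were diluted in medium. Treatment ran 1-7 days with daily medium change, and ALT, AST and LDH were read in the supernatant.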

The species named for assay [5] is Canis familiaris. In words: In vitro No effect conc (NOEC) with respect to elevated levels of alanine aminotransferase (ALT) using primary hepatocytes of dog. It is filed as functional, Canis lupus familiaris, Hepatocyte. Put shortly:
as §2

The species named for assay [6] is Homo sapiens. The assay is described as follows: In vitro No effect conc (NOEC) with respect to elevated levels of Lactate dehydrogenase (LDH) using primary hepatocytes of human. The assay is classed as functional, Hepatocyte. Put shortly: as §2
Assay [7] is filed under the species Homo sapiens. In words: In vitro No effect conc (NOEC) with respect to elevated levels of aspartate aminotransferase (AST) using primary hepatocytes of human. It is filed as functional, Hepatocyte. Put shortly:
as §2

For assay [8], the species on record is Rattus norvegicus. The assay is described as follows: In vitro No effect conc (NOEC) with respect to elevated levels of alanine aminotransferase (ALT) using primary hepatocytes of rat. The assay is classed as functional, Hepatocyte. Put shortly:
as §2

The species named for assay [9] is Canis familiaris. In words: In vitro No effect conc (NOEC) with respect to elevated levels of Lactate dehydrogenase (LDH) using primary hepatocytes of dog. The assay is classed as functional, Canis lupus familiaris, Hepatocyte. Put shortly:
as §2

The species named for assay [10] is Rattus norvegicus. In words: In vitro No effect conc (NOEC) with respect to elevated levels of Lactate dehydrogenase (LDH) using primary hepatocytes of rat. It is filed as functional, Hepatocyte. Put shortly: as §2
The species named for assay [11] is Homo sapiens. In words: In vitro No effect conc (NOEC) with respect to elevated levels of alanine aminotransferase (ALT) using primary hepatocytes of human. It is filed as functional, Hepatocyte. Put shortly:
as §2

The species named for assay [12] is Canis familiaris. In words: In vitro No effect conc (NOEC) with respect to elevated levels of aspartate aminotransferase (AST) using primary hepatocytes of dog. The assay is classed as functional, Canis lupus familiaris, Hepatocyte. Put shortly: as §2

For `CC[C@@]1(OC(=O)C(NC(=O)[C@H](CCCN=C(N)N)/N=C(\S)Nc2ccc(O[C@H]3O[C@@H](C)[C@@H](O)[C@@H](OC)[C@@H]3O)cc2)C(C)C)C(=O)OCc2c1cc1n(c2=O)Cc2cc3ccccc3nc2-1` (stereo partly specified), the 50% inhibitory concentration (IC50) in assay [1] is 400 nM; in [2], 100 nM; in assay [3], 170 nM.
`CC[C@@]1(OC(=O)C(NC(=O)[C@H](Cc2c[nH]cn2)/N=C(\S)Nc2ccc(O[C@H]3O[C@@H](C)[C@@H](O)[C@@H](OC)[C@@H]3O)cc2)C(C)C)C(=O)OCc2c1cc1n(c2=O)Cc2cc3ccccc3nc2-1` (stereo partly specified): the NOEC is 10 µM in assay [4]; 10 µM in assay [5]; 30 µM in assay [6]; 30 µM in assay [7]; 10 µM in assay [8]; 10 µM in assay [9]. Besides, the NOEC is 10 µM in assay [10], 30 µM in [11] and 10 µM in [12]. In addition, the values for the half-inhibitory concentration (IC50) in [1], in assay [2] and in assay [3] were 250 nM, 60 nM and 170 nM, respectively.
Turning to `CC[C@@]1(OC(=O)C(NC(=O)[C@H](CCCCN)/N=C(\S)Nc2ccc(O[C@H]3O[C@@H](C)[C@@H](O)[C@@H](OC)[C@@H]3O)cc2)C(C)C)C(=O)OCc2c1cc1n(c2=O)Cc2cc3ccccc3nc2-1` (stereo partly specified), the NOEC in assay [4] worked out at 30 µM; in assay [5] it was 10 µM; in assay [6], 30 µM; in [7], 30 µM; in assay [8] it was 30 µM; in assay [9], 30 µM. In addition, the NOEC in assay [10], in assay [11] and in [12] was 30 µM each time. Besides, the 50% inhibitory concentration (IC50) worked out at 700 nM in assay [1], 150 nM in [2] and 170 nM in [3].
With `CC[C@@]1(OC(=O)CNC(=O)[C@H](Cc2c[nH]cn2)/N=C(\S)Nc2ccc(O[C@H]3O[C@@H](C)[C@@H](O)[C@@H](OC)[C@@H]3O)cc2)C(=O)OCc2c1cc1n(c2=O)Cc2cc3ccccc3nc2-1`, the IC50 in assay [1] turned out to be 30 nM; in [2], 10 nM; in assay [3] it was 15 nM.
`CC[C@@]1(OC(=O)[C@H](NC(=O)[C@H](Cc2c[nH]cn2)/N=C(\S)Nc2ccc(O[C@H]3O[C@@H](C)[C@@H](O)[C@@H](OC)[C@@H]3O)cc2)C(C)C)C(=O)OCc2c1cc1n(c2=O)Cc2cc3ccccc3nc2-1`: the half-inhibitory concentration (IC50) worked out at 600 nM in assay [1], 160 nM in assay [2] and 230 nM in [3].
With `CC[C@@]1(OC(=O)[C@H](NC(=O)[C@H](CCCN=C(N)N)/N=C(\S)Nc2ccc(O[C@H]3O[C@@H](C)[C@@H](O)[C@@H](OC)[C@@H]3O)cc2)C(C)C)C(=O)OCc2c1cc1n(c2=O)Cc2cc3ccccc3nc2-1`, the concentration for half-maximal inhibition (IC50) in [1] turned out to be 400 nM; in [2], 100 nM; in assay [3] it was 110 nM.
Take `CC[C@@]1(OC(=O)[C@H](NC(=O)[C@H](CCCCN)/N=C(\S)Nc2ccc(O[C@H]3O[C@@H](C)[C@@H](O)[C@@H](OC)[C@@H]3O)cc2)C(C)C)C(=O)OCc2c1cc1n(c2=O)Cc2cc3ccccc3nc2-1`: the concentration for half-maximal inhibition (IC50) in assay [1] turned out to be 600 nM; in assay [2], 120 nM; in assay [3], 150 nM.
With `CC[C@@]1(O)C(=O)OCc2c1cc1n(c2=O)Cc2cc3c(CN(C)C)c(O)ccc3nc2-1.Cl` [TOPOTECAN HYDROCHLORIDE], the NOEC turned out to be 0.1 µM in assay [4]; 1 µM in assay [5]; 10 µM in assay [6]; 1 µM in assay [7]; 0.1 µM in assay [8]; 1 µM in [9]. The NOEC in assay [10] turned out to be 1 µM; in [11], 0.1 µM; in assay [12] it was 0.1 µM.
For the compound `CC[C@@]1(OC(=O)CNC(=O)[C@H](CCCCN)/N=C(\S)Nc2ccc(O[C@H]3O[C@@H](C)[C@@H](O)[C@@H](OC)[C@@H]3O)cc2)C(=O)OCc2c1cc1n(c2=O)Cc2cc3ccccc3nc2-1`, the IC50 came to 50 nM in assay [1], 10 nM in assay [2] and 30 nM in assay [3].
